# Measurements reported in ChEMBL document CHEMBL1129275, “Synthesis and in vitro and in vivo characteristics of an iodinated analogue of the beta-adrenoceptor antagonist carazolol” (J Med Chem, 1996).
# Columns and labels:
# [1] = system: Oryctolagus cuniculus; assay: Biodistribution pattern of [123I]- ligand was evaluated in muscle of anesthetized rabbit after Intravenous injection of 50 uCi after 2 hr; format: ADME, organism-based, Muscle tissue; details: in vivo
# Procedure, shortened: (§1)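 Male New Zealand white rabbits, 2.5–3.5 kg, anesthetized with 5 mg/kg xylazine plus 30 mg/kg ketamine im. Each received 50 uCi radioligand (specific activity > 5000 Ci/mmol) iv via ear vein. Animals were killed with 200 mg/kg pentobarbital im at the set time. Blood was drawn by intracardiac puncture and organs weighed. Gamma counting was decay-corrected, expressed as %ID x kg body weight/g tissue, mean ± SEM, n = 3/time point.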
# [2] = system: Oryctolagus cuniculus; assay: Biodistribution pattern of [123I]- ligand was evaluated in liver of anesthetized rabbit after Intravenous injection of 50 uCi after 6 hr; format: ADME, organism-based; details: in vivo; procedure, shortened: as §1
# [3] = system: Oryctolagus cuniculus; assay: Cerebral biodistribution pattern of [123I]- ligand was evaluated in striatum of anesthetized rabbit after Intravenous injection of 50 uCi after 2 hr; format: ADME, organism-based; details: in vivo
# Procedure, shortened: (§2)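 Male New Zealand white rabbits (2.5–3.5 kg), anesthetized with xylazine 5 mg/kg plus ketamine 30 mg/kg im, given 50 µCi radioligand (specific activity >5000 Ci/mmol) iv via ear vein. Euthanized at set times by pentobarbital 200 mg/kg im, n = 3/time point. Organs removed and weighed, gamma-counted, decay/weight corrected; expressed as % ID x kg body weight/g tissue, mean ± SEM.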
# [4] = system: Oryctolagus cuniculus; assay: Cerebral biodistribution pattern of [123I]- ligand was evaluated in hypothalamus of anesthetized rabbit after Intravenous injection of 50 uCi after 24 hr; format: ADME, organism-based; details: in vivo; procedure, shortened: as §2
# [5] = system: Oryctolagus cuniculus; assay: Biodistribution pattern of [123I]- ligand was evaluated in left ventricular muscle of anesthetized rabbit after Intravenous injection of 50 uCi after 2 hr; format: ADME, organism-based, Muscle tissue; details: in vivo; procedure, shortened: as §1
# [6] = system: Oryctolagus cuniculus; assay: Biodistribution pattern of [123I]- ligand was evaluated in right ventricular muscle of anesthetized rabbit after Intravenous injection of 50 uCi after 5 min; format: ADME, organism-based, Muscle tissue; details: in vivo; procedure, shortened: as §2
# [7] = system: Oryctolagus cuniculus; assay: Biodistribution pattern of [123I]- ligand was evaluated in intestine of anesthetized rabbit after Intravenous injection of 50 uCi after 4 hr; format: ADME, organism-based; details: in vivo; procedure, shortened: as §1
# [8] = system: Oryctolagus cuniculus; assay: Biodistribution pattern of [123I]- ligand was evaluated in right ventricular muscle of anesthetized rabbit after Intravenous injection of 50 uCi after 4 hr; format: ADME, organism-based, Muscle tissue; details: in vivo; procedure, shortened: as §2
# [9] = system: Oryctolagus cuniculus; assay: Biodistribution pattern of [123I]- ligand was evaluated in muscle of anesthetized rabbit after Intravenous injection of 50 uCi after 1 hr; format: ADME, organism-based, Muscle tissue; details: in vivo; procedure, shortened: as §1
# [10] = system: Oryctolagus cuniculus; assay: Biodistribution pattern of [123I]- ligand was evaluated in muscle of anesthetized rabbit after Intravenous injection of 50 uCi after 6 hr; format: ADME, organism-based, Muscle tissue; details: in vivo; procedure, shortened: as §2
# [11] = system: Oryctolagus cuniculus; assay: Biodistribution pattern of [123I]- ligand was evaluated in kidney of anesthetized rabbit after Intravenous injection of 50 uCi after 5 min; format: ADME, organism-based; details: in vivo; procedure, shortened: as §1
# [12] = system: Oryctolagus cuniculus; assay: Cerebral biodistribution pattern of [123I]- ligand was evaluated in pituitary gland of anesthetized rabbit after Intravenous injection of 50 uCi after 24 hr; format: ADME, organism-based; details: in vivo; procedure, shortened: as §2
# [13] = system: Oryctolagus cuniculus; assay: Biodistribution pattern of [123I]- ligand was evaluated in spleen of anesthetized rabbit after Intravenous injection of 50 uCi after 5 min; format: ADME, organism-based; details: in vivo; procedure, shortened: as §2
# [14] = system: Oryctolagus cuniculus; assay: Biodistribution pattern of [123I]- ligand was evaluated in lung of anesthetized rabbit after Intravenous injection of 50 uCi after 1 hr; format: ADME, organism-based; details: in vivo; procedure, shortened: as §1
# [15] = system: Oryctolagus cuniculus; assay: Biodistribution pattern of [123I]- ligand was evaluated in left atrial muscle of anesthetized rabbit after Intravenous injection of 50 uCi after 2 hr; format: ADME, organism-based, Muscle tissue; details: in vivo; procedure, shortened: as §1
# [16] = system: Oryctolagus cuniculus; assay: Biodistribution pattern of [123I]- ligand was evaluated in spleen of anesthetized rabbit after Intravenous injection of 50 uCi after 6 hr; format: ADME, organism-based; details: in vivo; procedure, shortened: as §2
# [17] = system: Oryctolagus cuniculus; assay: Cerebral biodistribution pattern of [123I]- ligand was evaluated in cerebellum of anesthetized rabbit after Intravenous injection of 50 uCi after 24 hr; format: ADME, organism-based; details: in vivo; procedure, shortened: as §2
# [18] = system: Oryctolagus cuniculus; assay: Cerebral biodistribution pattern of [123I]- ligand was evaluated in frontal cortex of anesthetized rabbit after Intravenous injection of 50 uCi after 6 hr; format: ADME, organism-based; details: in vivo; procedure, shortened: as §2
# [19] = system: Oryctolagus cuniculus; assay: Biodistribution pattern of [123I]- ligand was evaluated in blood of anesthetized rabbit after Intravenous injection of 50 uCi after 6 hr; format: ADME, organism-based; details: in vivo; procedure, shortened: as §1
# [20] = system: Oryctolagus cuniculus; assay: Biodistribution pattern of [123I]- ligand was evaluated in liver of anesthetized rabbit after Intravenous injection of 50 uCi after 1 hr; format: ADME, organism-based; details: in vivo; procedure, shortened: as §1
# [21] = system: Oryctolagus cuniculus; assay: Biodistribution pattern of [123I]- ligand was evaluated in muscle of anesthetized rabbit after Intravenous injection of 50 uCi after 4 hr; format: ADME, organism-based, Muscle tissue; details: in vivo; procedure, shortened: as §1
# [22] = system: Oryctolagus cuniculus; assay: Biodistribution pattern of [123I]- ligand was evaluated in spleen of anesthetized rabbit after Intravenous injection of 50 uCi after 1 hr; format: ADME, organism-based; details: in vivo; procedure, shortened: as §2
# [23] = system: Oryctolagus cuniculus; assay: Biodistribution pattern of [123I]- ligand was evaluated in kidney of anesthetized rabbit after Intravenous injection of 50 uCi after 6 hr; format: ADME, organism-based; details: in vivo; procedure, shortened: as §1
# [24] = system: Oryctolagus cuniculus; assay: Cerebral biodistribution pattern of [123I]- ligand was evaluated in cerebellum of anesthetized rabbit after Intravenous injection of 50 uCi after 2 hr; format: ADME, organism-based; details: in vivo; procedure, shortened: as §2
# [25] = system: Oryctolagus cuniculus; assay: Cerebral biodistribution pattern of [123I]- ligand was evaluated in frontal cortex of anesthetized rabbit after Intravenous injection of 50 uCi after 5 min; format: ADME, organism-based; details: in vivo; procedure, shortened: as §2
# [26] = system: Oryctolagus cuniculus; assay: Cerebral biodistribution pattern of [123I]- ligand was evaluated in frontal cortex of anesthetized rabbit after Intravenous injection of 50 uCi after 2 hr; format: ADME, organism-based; details: in vivo; procedure, shortened: as §2
# [27] = system: Oryctolagus cuniculus; assay: Biodistribution pattern of [123I]- ligand was evaluated in right ventricular muscle of anesthetized rabbit after Intravenous injection of 50 uCi after 30 min; format: ADME, organism-based, Muscle tissue; details: in vivo, 0.5 h; procedure, shortened: as §2
# [28] = system: Oryctolagus cuniculus; assay: Cerebral biodistribution pattern of [123I]- ligand was evaluated in pituitary gland of anesthetized rabbit after Intravenous injection of 50 uCi after 6 hr; format: ADME, organism-based; details: in vivo; procedure, shortened: as §2
# [29] = system: Oryctolagus cuniculus; assay: Cerebral biodistribution pattern of [123I]- ligand was evaluated in hypothalamus of anesthetized rabbit after Intravenous injection of 50 uCi after 4 hr; format: ADME, organism-based; details: in vivo; procedure, shortened: as §2
# [30] = system: Oryctolagus cuniculus; assay: Cerebral biodistribution pattern of [123I]- ligand was evaluated in cerebellum of anesthetized rabbit after Intravenous injection of 50 uCi after 30 min; format: ADME, organism-based; details: in vivo, 0.5 h; procedure, shortened: as §2
# [31] = system: Oryctolagus cuniculus; assay: Cerebral biodistribution pattern of [123I]- ligand was evaluated in striatum of anesthetized rabbit after Intravenous injection of 50 uCi after 6 hr; format: ADME, organism-based; details: in vivo; procedure, shortened: as §2
# [32] = system: Oryctolagus cuniculus; assay: Biodistribution pattern of [123I]- ligand was evaluated in left atrial muscle of anesthetized rabbit after Intravenous injection of 50 uCi after 24 hr; format: ADME, organism-based, Muscle tissue; details: in vivo; procedure, shortened: as §1
# [33] = system: Oryctolagus cuniculus; assay: Biodistribution pattern of [123I]- ligand was evaluated in blood of anesthetized rabbit after Intravenous injection of 50 uCi after 24 hr; format: ADME, organism-based; details: in vivo; procedure, shortened: as §1
# [34] = system: Oryctolagus cuniculus; assay: Biodistribution pattern of [123I]- ligand was evaluated in liver of anesthetized rabbit after Intravenous injection of 50 uCi after 2 hr; format: ADME, organism-based; details: in vivo; procedure, shortened: as §1
# [35] = system: Oryctolagus cuniculus; assay: Cerebral biodistribution pattern of [123I]- ligand was evaluated in thalamus of anesthetized rabbit after Intravenous injection of 50 uCi after 30 min; format: ADME, organism-based; details: in vivo, 0.5 h; procedure, shortened: as §2
# [36] = system: Oryctolagus cuniculus; assay: Biodistribution pattern of [123I]- ligand was evaluated in left ventricular muscle of anesthetized rabbit after Intravenous injection of 50 uCi after 24 hr; format: ADME, organism-based, Muscle tissue; details: in vivo; procedure, shortened: as §1
# [37] = system: Oryctolagus cuniculus; assay: Biodistribution pattern of [123I]- ligand was evaluated in right atrial muscle of anesthetized rabbit after Intravenous injection of 50 uCi after 6 hr; format: ADME, organism-based, Muscle tissue; details: in vivo; procedure, shortened: as §2
# [38] = system: Oryctolagus cuniculus; assay: Biodistribution pattern of [123I]- ligand was evaluated in left atrial muscle of anesthetized rabbit after Intravenous injection of 50 uCi after 6 hr; format: ADME, organism-based, Muscle tissue; details: in vivo; procedure, shortened: as §1
compound,measurement,setting,value
CC(C)(/C=C/I)NC[C@H](O)COc1cccc2[nH]c3ccccc3c12,ID x kg of body weight/g of tissue,[1],0.05%
same,ID x kg of body weight/g of tissue,[2],0.03%
same,ID x kg of body weight/g of tissue,[3],0.07%
same,ID x kg of body weight/g of tissue,[4],0.02%
same,ID x kg of body weight/g of tissue,[5],0.2%
same,ID x kg of body weight/g of tissue,[6],0.43%
same,ID x kg of body weight/g of tissue,[7],0.06%
same,ID x kg of body weight/g of tissue,[8],0.12%
same,ID x kg of body weight/g of tissue,[9],0.07%
same,ID x kg of body weight/g of tissue,[10],0.04%
same,ID x kg of body weight/g of tissue,[11],0.92%
same,ID x kg of body weight/g of tissue,[12],0.03%
same,ID x kg of body weight/g of tissue,[13],0.39%
same,ID x kg of body weight/g of tissue,[14],1.43%
same,ID x kg of body weight/g of tissue,[15],0.17%
same,ID x kg of body weight/g of tissue,[16],0.07%
same,ID x kg of body weight/g of tissue,[17],0.07%
same,ID x kg of body weight/g of tissue,[18],0.05%
same,ID x kg of body weight/g of tissue,[19],0.01%
same,ID x kg of body weight/g of tissue,[20],0.13%
same,ID x kg of body weight/g of tissue,[21],0.04%
same,ID x kg of body weight/g of tissue,[22],0.28%
same,ID x kg of body weight/g of tissue,[23],0.04%
same,ID x kg of body weight/g of tissue,[24],0.15%
same,ID x kg of body weight/g of tissue,[25],0.27%
same,ID x kg of body weight/g of tissue,[26],0.09%
same,ID x kg of body weight/g of tissue,[27],< 0.21%
same,ID x kg of body weight/g of tissue,[28],0.06%
same,ID x kg of body weight/g of tissue,[29],0.03%
same,ID x kg of body weight/g of tissue,[30],< 0.15%
same,ID x kg of body weight/g of tissue,[31],0.04%
same,ID x kg of body weight/g of tissue,[32],0.03%
same,ID x kg of body weight/g of tissue,[33],0.01%
same,ID x kg of body weight/g of tissue,[34],0.09%
same,ID x kg of body weight/g of tissue,[35],< 0.1%
same,ID x kg of body weight/g of tissue,[36],0.02%
same,ID x kg of body weight/g of tissue,[37],0.07%
same,ID x kg of body weight/g of tissue,[38],0.1%
